APP 5'UTR act = activators of APP 5'UTR luciferase reporter, primary screen, SH-SY5Y cells; SH-SY5Y APP 5'UTR luciferase reporter, luminescence; zero percent = DMSO vehicle wells; activation, % at 2 µM; hit rate 1% among 190,000;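 active = activation above a set limit, based on mean plus 3 SD of controls, cut at about 140% in these data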
STAT3 inh = IL-6 driven STAT3 reporter inhibitors, primary screen, U3A cells, luciferase, luminescence, MLSCN library | inhibition, % at 5.5 µM | hit rate 0.89% among 190,000 | IL-6 STAT3-luciferase reporter; host cell line lacks STAT1;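 active = inhibition above the mean inhibition across all screened compounds plus 3 SD, cut at about 44% in these data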;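 also: 0% = DMSO only wells and 100% = 100 µM nifuroxazide control wells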
STAT1 act = STAT1 signaling activators, primary screen, cell-based, HTS, luciferase reporter. activation (% of control), % at 5.5 µM. hit rate 2.6% among 200,000. AID 932, 2007. NIH 3T3 STAT1-luciferase reporter, IFN-gamma, luminescence; 100% = IFN-gamma alone, no compound;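 active = activation above the screen-wide mean activation plus 3 SD, cut at about 130% in these data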;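 also: raw ratio to IFN-gamma control signal so 100% means no change and 0% no light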
STAT1 blocker = STAT1 signaling inhibitors, primary screen, cell-based, HTS, luciferase reporter. NIH 3T3 STAT1-luciferase reporter, IFN-gamma, luminescence. inhibition, % at 5.5 µM. hit rate 0.35% among 200,000;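 active = inhibition above a set limit, the mean inhibition across all tested compounds plus 3 SD, cut at about 34% in these data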;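 also: 0% = IFN-gamma with DMSO and 100% = IFN-gamma with 300 µM nifuroxazide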
STAT3 activator = IL-6 driven STAT3 reporter potentiators, primary screen, U3A cells, luciferase, luminescence, MLSCN library; AID 871, 2007; IL-6 STAT3-luciferase reporter; 100% = signal with IL-6 EC80 alone; activation (% of control), % at 5.6 µM; hit rate 0.91% among 190,000;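 active = activation above the screen-wide mean of compound activation plus 3 SD, cut at about 130% in these data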;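 also: 0% = background luminescence of wells with medium and substrate only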
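Material: human STAT1-deficient U3A cells with stable STAT3-luciferase reporter / Probe or stimulus: IL-6 stimulus at 33 ng/mL final / Schedule: 1 h compound pre-exposure, 6 h IL-6 stimulation, 37 °C / Technique: luminescence / Read-out basis: percent of IL-6-only median luminescence / Control set: IL-6-only high control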
NF-kB neuron act = activators of NF-kB expression in neurons, primary screen, cell-based, HTS | human neuronal cells, NF-kB reporter expression; stronger effect = higher value | fold change at 12.5 µM | hit rate 1.6% among 190,000 | AID 1239, 2008; in the data active = fold change above about 3.3
STAT1 activ conf = STAT1 signaling activators, confirmation, cell-based, HTS, luciferase reporter; NIH 3T3 STAT1-luciferase reporter, IFN-gamma potentiation, luminescence; 100% = IFN-gamma EC80 alone, no compound; shares compounds with STAT1 act; activation (% of control), % at 5.7 µM; hit rate 97% among 1,200;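 active = activation above a set limit carried over from the earlier primary STAT1 screen, cut at about 140% in these data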;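 also: simple ratio to median IFN-gamma plus DMSO wells so 0% means no light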
NFkB act = NF-kB reporter activators, TNF-alpha stimulated, counter-screen for STAT1 activator project, cell-based, HEK293T, luciferase luminescence | shares compounds with STAT1 act | 100% = TNF-alpha with vehicle only | activation (% of control), % at 5.7 µM | hit rate 43% among 1,200 | AID 1306, 2008;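 active = activation above the mean of solvent-only control wells plus 3 SD, set per campaign, cut at about 130% in these data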;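 also: TNF-alpha given at a submaximal dose yielding about 80% of full reporter signal; values are well signal over median control so 100% means no change and 0% no light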
STAT3 act STAT1c = STAT3 reporter activation by STAT1 hits, confirmation, counter-screen for STAT1 activator project, U3A cells, luciferase, luminescence. shares compounds with STAT1 act. IL-6; cells lack STAT1; 100 = IL-6 alone, no compound effect. activation (% of control), % at 5.7 µM. hit rate 46% among 1,200;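 active = activation above the solvent-only control well mean plus 3 SD, set per plate batch, cut at about 110% in these data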;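 also: 0% = no luminescence and 100% = median IL-6 plus DMSO wells; higher means more STAT3 reporter activation so hits are non-selective activators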
Active calls of the source: *; . = no result shown. This is a sample that favours compounds with a hit; in the whole collection about 5.1% have one here.

SMILES	APP 5'UTR act	STAT3 inh	STAT1 act	STAT1 blocker	STAT3 activator	NF-kB neuron act	STAT1 activ conf	NFkB act	STAT3 act STAT1c
O=C(O)CCN1C(=O)/C(=C\c2ccncc2)SC1=S	15	6	96	2	98	1.1	.	.	.
Cc1ccn2c(c1)nc(=S)n2C(=O)c1ccccc1	189*	-11	283*	-202	113	1.1	518*	185*	138*
Cc1ccsc1C(=O)N/N=C/c1ccc2c(c1)OCO2	158*	37	161*	-68	71	6.2*	226*	106	92
CCOc1cccc(-c2nc3cc(C)ccc3o2)c1	64	-16	152*	-57	116	1.8	159*	122	128*
O=C(Nc1nc2ccc(F)cc2s1)c1cccs1	112	19	159*	-60	87	7.4*	246*	132	105
CCn1cnc2sc(-c3ccccc3)cc2c1=O	182*	1	158*	-64	108	5.4*	205*	130	109
O=[N+]([O-])c1cccc(C(=S)N2CCN(c3ccc(F)cc3)CC2)c1	-18	20	92	6	87	1.1	.	.	.
C#CCSc1nc(N)c2c(n1)OC(N)=C(C#N)C2c1cccnc1 (stereo not given)	-17	22	92	10	85	1.4	.	.	.
O=C(CCn1c(=O)sc2ccccc21)NCc1ccc2c(c1)OCO2	-1	-5	104	-4	107	1.4	.	.	.
COc1ccc(N=C(C)C2=C(O)c3ccccc3C2=O)cc1	206*	29	165*	-73	74	5.4*	209*	103	88
CCNc1nc(N)nc(-c2cc(Cl)ccc2O)n1	215*	29	196*	-104	77	6.8*	288*	145*	167*
Cc1cccc(NC(=O)Nc2cc(C)cc(C)n2)c1	173*	22	169*	-74	88	2.7	193*	121	100
C/C(CC(=O)Nc1cc(C)cc(C)c1)=N\NC(=O)c1ccccn1	107	9	111	-11	91	1.3	.	.	.
Cc1nc2ccc(-c3nc4ccccc4o3)cc2[nH]1	143*	36	195*	-104	72	7*	232*	121	98
c1ccc(-c2csc(N3CCSCC3)n2)cc1	35	4	160*	-63	97	2.5	129*	126	96
CCOc1cc(N2CCOCC2)c(OCC)cc1NC(=O)c1ccc(NC(C)=O)cc1	8	-5	102	-2	106	0.63	.	.	.
Cc1cccc(-c2nc(C#N)c(NC3CCCCC3)o2)c1	136*	-9	156*	-62	108	2.8	174*	132	118*
CCOc1ccc(NC(c2ccccn2)c2oc(CO)cc(=O)c2O)cc1 (stereo not given)	6	-7	121	-24	108	2.2	.	.	.
O=C(C1=C[C@H](c2csc3ccccc23)C[C@H](OCc2ccc(CO)cc2)O1)N1CCN(Cc2ccc3c(c2)OCO3)CC1	-10	.	100	2	.	0.81	.	.	.
O=C(COC(=O)C1CSC2(c3ccc(F)cc3)CCC(=O)N12)NC(=O)NC1CCCC1 (stereo not given)	-1	-4	100	-1	105	1.2	.	.	.
CCOC(=O)c1ccc(NC(=S)N2CCN(CCNC3=CC(=O)CC(C)(C)C3)CC2)cc1	4	31	94	6	81	0.91	.	.	.
Cc1cc(C(=O)Nc2sc3c(c2C#N)CCC(C)C3)cs1 (stereo not given)	30	4	152*	-57	99	1.8	199*	141*	114*
CCOC(=O)C1=C(C)NC(=NC)SC1c1ccccc1 (stereo not given)	7	-5	93	8	106	1.1	.	.	.
CN1CCC(N(C)C(=O)c2ccccc2Nc2ccc(SC(F)F)cc2)CC1	13	-4	102	-3	105	1.3	.	.	.
COc1ccc(C(=O)NC(=O)Nc2cc(C)ccn2)cc1	159*	97*	64	39*	17	1.9	.	.	.
SMILES	APP 5'UTR act	STAT3 inh	STAT1 act	STAT1 blocker	STAT3 activator	NF-kB neuron act	STAT1 activ conf	NFkB act	STAT3 act STAT1c
O=C(CN1CCN(c2ccc(O)cc2)CC1)NC(=O)NCc1ccco1	-1	-2	102	-2	107	1.5	.	.	.
Brc1csc(/C=N/Nc2nc3ccccc3s2)c1	162*	-14	190*	-101	114	4.4*	248*	149*	134*
Cc1nc(NC(=O)c2csc3ccccc23)sc1C	151*	10	176*	-83	96	7.5*	256*	137*	111*
C(=C\c1nc(-c2ccccc2)no1)/c1ccccc1	135*	24	154*	-60	82	8.6*	207*	121	101
O=c1c(Br)c(Br)cnn1-c1ccccc1	-95	25	177*	-88	83	0.23	118	120	91
O=C(COC(=O)c1cccnc1Cl)c1ccc(F)cc1	8	13	126	-28	96	1.2	.	.	.
CC(C)CCN1CCN(CC(c2ccccc2)c2ccccc2)CC1CCO (stereo not given)	5	4	101	-3	99	1.1	.	.	.
COc1ccc(/C=C(/NC(=O)c2ccccc2Cl)C(=O)NCCCC(=O)O)cc1	0	9	98	1	96	1.2	.	.	.
COCc1ccc(C(=O)NC(C)c2cnn(-c3ccccc3C)c2C)o1 (stereo not given)	7	1	99	0	103	1.1	.	.	.
CC1=NN(c2ccccc2)C(=O)/C1=C/c1c(O)n(-c2ccc(F)cc2)[nH]c1=O	39	-29	153*	-58	119	1.5	177*	122	132*
Cc1ccc(C(=O)c2cc3ccccc3o2)cc1	148*	23	157*	-62	83	3.9*	195*	139*	103
Cc1nn(C(=O)c2cccs2)c(N)c1-c1ccccc1	17	-6	162*	-65	105	3.4*	183*	137*	106
